Measured values from ChEMBL document CHEMBL1141523, “A new Heck reaction modification using ketone Mannich bases as enone precursors: parallel synthesis of anti-leishmanial chalcones” (Bioorg Med Chem Lett, 2008).

Assays:
[1] = test system: Leishmania donovani; test: Antileishmanial activity against axenic Leishmania donovani amastigotes by Alamar Blue assay; format: functional, organism-based
In short: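 Dose-response GI50 (50% growth inhibition) was run on axenic L. donovani amastigotes (5.0 × 10^5 cells/ml) mixed 1:1 with compound at twice the final concentration in amastigote medium with 1% DMSO. Incubation was 24 h at 37 °C in 5% CO2, plus 24 h with alamarBlue, then fluorescence at 544/590 nm. Medium ± DMSO was taken as 0% inhibition. Triplicate wells were used, with duplicate or single experiments ± standard error.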

[2] = test system: Leishmania donovani; test: Antileishmanial activity against axenic Leishmania donovani amastigotes at 15 uM by Alamar Blue assay; format: functional
In short: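 L. donovani axenic amastigotes (5.0 × 10^5 cells/ml) were added to an equal volume of compound made up at twice the final concentration in complete amastigote medium with 1% DMSO, giving a 15 µM single-concentration screen. Plates were incubated 24 h at 37 °C in 5% CO2, then alamarBlue was added for 24 h more. Fluorescence was read at ex 544 nm, em 590 nm. Medium ± DMSO served as 0% inhibition, with triplicate wells.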

[3] = test system: THP-1; test: Cytotoxicity against human THP1 cells at 1 uM after 48 hrs by Alamar Blue assay; format: cell-based; conditions: thp-1, 48 h
In short: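 THP-1 macrophages in complete RPMI-1640 (8 × 10^5 cells/ml) were added to an equal volume of compound, stated as 2 µM in complete medium with 1% DMSO. Triplicate wells were incubated 48 h at 37 °C in 5% CO2. AlamarBlue was then added for 3 h and fluorescence was read. Medium with and without DMSO served as 0% inhibition controls.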

[4] = test system: Leishmania donovani; test: Antileishmanial activity against axenic Leishmania donovani amastigotes at 1 uM by Alamar Blue assay; format: functional

Row | Structure (SMILES) | IC50 ([1]; in the assay text read “by tetrazolium dye-based assay” for “by Alamar Blue assay”) [µM] | inhibition at 15 µM [2] [%] | GI50 [1] [µM] | Activity [3] [%] | inhibition at 1 µM [4] [%]
1 | COc1ccc(C(=O)/C=C/c2cccc3ccccc23)cc1 | > 200 | 51 | – | – | –
2 | O=C(/C=C/c1ccc(NC(=O)c2ccccc2)cc1)c1ccc(Cl)cc1 | – | 59.8 | – | – | –
3 | O=C(Nc1ccc(/C=C/C(=O)c2cccs2)cc1)c1ccccc1 | – | 95.3 | 5.5 | 6 | –
4 | O=C(Nc1ccc(/C=C/C(=O)c2ccco2)cc1)c1ccccc1 | – | 92.4 | 6 | 0 | –
5 | CC(=O)c1ccc(/C=C/C(=O)c2ccccc2)cc1 | – | 93.6 | 5.6 | 45.7 | –
6 | O=C(/C=C/c1ccc(Oc2ccccc2)nc1)c1ccccc1 | – | 63.7 | – | – | –
7 | COc1ccc(C(=O)/C=C/c2ccc(Oc3ccccc3)nc2)cc1 | – | 42 | – | – | –
8 | COc1ccc(C(=O)/C=C/c2ccc(NC(=O)c3ccccc3)cc2)cc1 | – | 2.1 | – | – | –
9 | O=C(/C=C/c1ccc(NC(=O)c2ccccc2)cc1)c1cccnc1 | – | 98.7 | 2.5 | 0 | –
10 | O=C(/C=C/c1ccc(NC(=O)c2ccccc2)cc1)c1ccccc1 | – | 91.6 | 7.6 | 37 | –
11 | COc1ccc(C(=O)/C=C/c2ccc(NC(C)=O)cc2)cc1 | – | 54.7 | – | – | –
12 | C[C@@H]1[C@H](O)[C@@H](C)/C=C/C=C/C=C/C=C/C=C/C=C/C=C/[C@H](O[C@@H]2O[C@H](C)[C@@H](O)[C@H](N)[C@@H]2O)C[C@@H]2O[C@](O)(C[C@@H](O)C[C@@H](O)[C@H](O)CC[C@@H](O)C[C@@H](O)CC(=O)O[C@H]1C)C[C@H](O)[C@H]2C(=O)O [AMPHOTERICIN B] | – | 99 | – | – | > 90
